From ChEMBL document CHEMBL4339192, “De Novo Designed Amphipathic α-Helical Antimicrobial Peptides Incorporating Dab and Dap Residues on the Polar Face To Treat the Gram-Negative Pathogen, Acinetobacter baumannii” (J Med Chem, 2019)
Values after ≈ are worked out from the molar mass of the structure shown. Where a SMILES comes first, the peptide text is derived from it. [ ]: non-standard residue; d: D form. Dab = NCC[C@H](N)C(=O)O

Legend:
Acinetobacter baumannii [1] = assay: Antibacterial activity against Acinetobacter baumannii 649 measured after 24 hrs in presence of 25% human serum by microtiter dilution method; assay type: functional; settings: Acinetobacter baumannii, 649, 24 h
Method in brief: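 Blood strain 649 was tested by MH broth microdilution with and without 25% (v/v) human serum added to the medium. The test used a final inoculum of 5 × 10^5 cfu/mL and incubation at 37 °C. The ratio is the MIC in serum over the MIC in MH alone.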

[2] = Therapeutic index, ratio of HC50 for human RBC to MIC for polymyxin B/colistin-resistant Acinetobacter baumannii M89963; assay type: toxicity; settings: human red blood cells, read-out: TI
Method in brief: (§1)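 T.I. = HC50/MIC. For HC50, peptide (quantified by amino acid analysis) was two-fold serially diluted over 12 concentrations up to 1000 μg/mL. It was incubated with 1% fresh human erythrocytes in PBS, pH 7.4, for 18 h at 37 °C. After 800g centrifugation, hemoglobin was read at 570 nm against water (100%) and no-peptide (0%) controls. HC50 came from a lysis-versus-concentration plot, average of 3 replicates.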

Acinetobacter baumannii [3] = assay: Antibacterial activity against Acinetobacter baumannii 649 measured after 24 hrs by microtiter dilution method; assay type: functional; settings: Acinetobacter baumannii, 649, 24 h
Method in brief: (§2)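 Broth microdilution in Mueller-Hinton (MH) medium. […] Plates were incubated 24 h at 37 °C. MIC was the lowest peptide concentration that inhibited growth, based on three sets of replicates.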

[4] = Therapeutic index, ratio of HC50 for human RBC to MIC for polymyxin B/colistin-resistant Acinetobacter baumannii M89955; assay type: toxicity; settings: human red blood cells, read-out: TI; method in brief: as §1
[5] = Therapeutic index, ratio of HC50 for human RBC to MIC for polymyxin B/colistin-resistant Acinetobacter baumannii M89953; assay type: toxicity; settings: human red blood cells, read-out: TI; method in brief: as §1
[6] = Therapeutic index, ratio of HC50 for human RBC to MIC for polymyxin B/colistin-resistant Acinetobacter baumannii M89951; assay type: toxicity; settings: human red blood cells, read-out: TI; method in brief: as §1
[7] = Therapeutic index, ratio of HC50 for human RBC to MIC for polymyxin B/colistin-resistant Acinetobacter baumannii M89952; assay type: toxicity; settings: human red blood cells, read-out: TI; method in brief: as §1
[8] = Therapeutic index, ratio of HC50 for human RBC to MIC for polymyxin B/colistin-resistant Acinetobacter baumannii M89949; assay type: toxicity; settings: human red blood cells, read-out: TI; method in brief: as §1
[9] = Hemolytic activity against human RBC measured after 18 hrs by spectrophotometric method; assay type: ADME, cell-based, Erythrocyte; settings: human red blood cells (erythrocytes)
Method in brief: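 Peptide (amount by amino acid analysis), two-fold serial dilutions at 12 concentrations up to 1000 μg/mL, with 1% human erythrocytes in PBS pH 7.4, 37 °C, 18 h. Unlysed cells removed by centrifugation (800g); hemoglobin read at 570 nm. Water-lysed cells = 100%, no-peptide cells = 0%. HC50 from plot of % lysis vs concentration (μM), average of 3 replicates.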

[10] = Therapeutic index, ratio of HC50 for human RBC to MIC for polymyxin B/colistin-resistant Acinetobacter baumannii M89941; assay type: toxicity; settings: human red blood cells, read-out: TI; method in brief: as §1
Acinetobacter baumannii [11] = assay: Antibacterial activity against Acinetobacter baumannii isolate 1001611 measured after 24 hrs by microtiter dilution method; assay type: functional; settings: isolate 1001611, 24 h; method in brief: as §2
Acinetobacter baumannii [12] = assay: Antibacterial activity against Acinetobacter baumannii isolate 1007660 measured after 24 hrs by microtiter dilution method; assay type: functional; settings: isolate 1007660, 24 h; method in brief: as §2
Acinetobacter baumannii [13] = assay: Antibacterial activity against Acinetobacter baumannii isolate 1021371 measured after 24 hrs by microtiter dilution method; assay type: functional; settings: isolate 1021371, 24 h; method in brief: as §2
Acinetobacter baumannii [14] = assay: Antibacterial activity against Acinetobacter baumannii isolate 952654 measured after 24 hrs by microtiter dilution method; assay type: functional; settings: isolate 952654, 24 h; method in brief: as §2
Acinetobacter baumannii [15] = assay: Antibacterial activity against Acinetobacter baumannii isolate 9383370 measured after 24 hrs by microtiter dilution method; assay type: functional; settings: isolate 9383370, 24 h; method in brief: as §2
Acinetobacter baumannii [16] = assay: Antibacterial activity against Acinetobacter baumannii isolate 961997 measured after 24 hrs by microtiter dilution method; assay type: functional; settings: isolate 961997, 24 h; method in brief: as §2
Acinetobacter baumannii [17] = assay: Antibacterial activity against Acinetobacter baumannii isolate 1002956 measured after 24 hrs by microtiter dilution method; assay type: functional; settings: isolate 1002956, 24 h; method in brief: as §2
Acinetobacter baumannii [18] = assay: Antibacterial activity against Acinetobacter baumannii isolate 977751 measured after 24 hrs by microtiter dilution method; assay type: functional; settings: isolate 977751, 24 h; method in brief: as §2
Acinetobacter baumannii [19] = assay: Antibacterial activity against Acinetobacter baumannii isolate 1035166 measured after 24 hrs by microtiter dilution method; assay type: functional; settings: isolate 1035166, 24 h; method in brief: as §2
Acinetobacter baumannii [20] = assay: Antibacterial activity against Acinetobacter baumannii isolate 1010282 measured after 24 hrs by microtiter dilution method; assay type: functional; settings: isolate 1010282, 24 h; method in brief: as §2
Acinetobacter baumannii [21] = assay: Antibacterial activity against Acinetobacter baumannii isolate 1010245 measured after 24 hrs by microtiter dilution method; assay type: functional; settings: isolate 1010245, 24 h; method in brief: as §2
Acinetobacter baumannii [22] = assay: Antibacterial activity against Acinetobacter baumannii isolate 1017395 measured after 24 hrs by microtiter dilution method; assay type: functional; settings: isolate 1017395, 24 h; method in brief: as §2
Acinetobacter baumannii [23] = assay: Antibacterial activity against Acinetobacter baumannii isolate 968886 measured after 24 hrs by microtiter dilution method; assay type: functional; settings: isolate 968886, 24 h; method in brief: as §2
Acinetobacter baumannii [24] = assay: Antibacterial activity against Acinetobacter baumannii isolate 964304 measured after 24 hrs by microtiter dilution method; assay type: functional; settings: isolate 964304, 24 h; method in brief: as §2
Acinetobacter baumannii [25] = assay: Antibacterial activity against Acinetobacter baumannii isolate 963659 measured after 24 hrs by microtiter dilution method; assay type: functional; settings: isolate 963659, 24 h; method in brief: as §2
Acinetobacter baumannii [26] = assay: Antibacterial activity against Acinetobacter baumannii isolate 963618 measured after 24 hrs by microtiter dilution method; assay type: functional; settings: isolate 963618, 24 h; method in brief: as §2
Acinetobacter baumannii [27] = assay: Antibacterial activity against Acinetobacter baumannii isolate 1018887 measured after 24 hrs by microtiter dilution method; assay type: functional; settings: isolate 1018887, 24 h; method in brief: as §2
Acinetobacter baumannii [28] = assay: Antibacterial activity against Acinetobacter baumannii isolate 1035794 measured after 24 hrs by microtiter dilution method; assay type: functional; settings: isolate 1035794, 24 h; method in brief: as §2
Acinetobacter baumannii [29] = assay: Antibacterial activity against Acinetobacter baumannii isolate 981650 measured after 24 hrs by microtiter dilution method; assay type: functional; settings: isolate 981650, 24 h; method in brief: as §2
Acinetobacter baumannii [30] = assay: Antibacterial activity against Acinetobacter baumannii isolate 965463 measured after 24 hrs by microtiter dilution method; assay type: functional; settings: isolate 965463, 24 h; method in brief: as §2
Acinetobacter baumannii [31] = assay: Antibacterial activity against polymyxin B/colistin-resistant Acinetobacter baumannii M89963 measured after 24 hrs by microtiter dilution method; assay type: functional; settings: M89963, 24 h; method in brief: as §2
Acinetobacter baumannii [32] = assay: Antibacterial activity against polymyxin B/colistin-resistant Acinetobacter baumannii M89955 measured after 24 hrs by microtiter dilution method; assay type: functional; settings: M89955, 24 h; method in brief: as §2
Acinetobacter baumannii [33] = assay: Antibacterial activity against polymyxin B/colistin-resistant Acinetobacter baumannii M89953 measured after 24 hrs by microtiter dilution method; assay type: functional; settings: M89953, 24 h; method in brief: as §2
Acinetobacter baumannii [34] = assay: Antibacterial activity against polymyxin B/colistin-resistant Acinetobacter baumannii M89952 measured after 24 hrs by microtiter dilution method; assay type: functional; settings: M89952, 24 h; method in brief: as §2
Acinetobacter baumannii [35] = assay: Antibacterial activity against polymyxin B/colistin-resistant Acinetobacter baumannii M89951 measured after 24 hrs by microtiter dilution method; assay type: functional; settings: M89951, 24 h; method in brief: as §2
Acinetobacter baumannii [36] = assay: Antibacterial activity against polymyxin B/colistin-resistant Acinetobacter baumannii M89949 measured after 24 hrs by microtiter dilution method; assay type: functional; settings: M89949, 24 h; method in brief: as §2
Acinetobacter baumannii [37] = assay: Antibacterial activity against polymyxin B/colistin-resistant Acinetobacter baumannii M89941 measured after 24 hrs by microtiter dilution method; assay type: functional; settings: M89941, 24 h; method in brief: as §2

CC(=O)N[C@H](CCCCN)C(=O)N[C@H](CC(C)C)C(=O)N[C@@H](CCN)C(=O)N[C@H](CO)C(=O)N[C@H](CC(C)C)C(=O)N[C@H](CC(C)C)C(=O)N[C@@H](CCN)C(=O)N[C@@H](C(=O)N[C@H](CC(C)C)C(=O)N[C@H](CO)C(=O)N[C@@H](CCN)C(=O)N[C@H](C)C(=O)N[C@H](CCCCN)C(=O)N[C@H](C)C(=O)N[C@H](C)C(=O)N[C@H](CCCCN)C(=O)N[C@H](CC(C)C)C(=O)N[C@@H](CCN)C(=O)N[C@@H](C(=O)N[C@H](CC(C)C)C(=O)N[C@H](CC(C)C)C(=O)N[C@@H](CCN)C(=O)N[C@H](C)C(=O)N[C@H](CC(C)C)C(=O)N[C@H](CO)C(=O)N[C@H](CO)C(N)=O)[C@H](C)O)[C@H](C)O (Ac-[dK][dL][Dab][dS][dL][dL][Dab][dT][dL][dS][Dab][dA][dK][dA][dA][dK][dL][Dab][dT][dL][dL][Dab][dA][dL][dS][dS]-NH2)
MIC (Acinetobacter baumannii [1]): 0.7 µM
selectivity ratio [2]: > 1010
MIC (Acinetobacter baumannii [3]): 0.4 µM (≈ 1.07 µg/mL)
selectivity ratio [4]: > 1010
selectivity ratio [5]: > 1010
selectivity ratio [6]: > 1010
selectivity ratio [7]: > 1010
selectivity ratio [8]: > 1010
HC50 at 18 h [9]: > 708 µM
selectivity ratio [10]: > 1010
MIC (Acinetobacter baumannii [11]): 0.4 µM (≈ 1.07 µg/mL)
MIC (Acinetobacter baumannii [12]): 0.4 µM (≈ 1.07 µg/mL)
MIC (Acinetobacter baumannii [13]): 0.4 µM (≈ 1.07 µg/mL)
MIC (Acinetobacter baumannii [14]): 0.4 µM (≈ 1.07 µg/mL)
MIC (Acinetobacter baumannii [15]): 0.7 µM (≈ 1.88 µg/mL)
MIC (Acinetobacter baumannii [16]): 1.5 µM (≈ 4.03 µg/mL)
MIC (Acinetobacter baumannii [17]): 0.4 µM (≈ 1.07 µg/mL)
MIC (Acinetobacter baumannii [18]): 0.7 µM (≈ 1.88 µg/mL)
MIC (Acinetobacter baumannii [19]): 0.7 µM (≈ 1.88 µg/mL)
MIC (Acinetobacter baumannii [20]): 0.7 µM (≈ 1.88 µg/mL)
MIC (Acinetobacter baumannii [21]): 0.4 µM (≈ 1.07 µg/mL)
MIC (Acinetobacter baumannii [22]): 0.7 µM (≈ 1.88 µg/mL)
MIC (Acinetobacter baumannii [23]): 0.7 µM (≈ 1.88 µg/mL)
MIC (Acinetobacter baumannii [24]): 0.7 µM (≈ 1.88 µg/mL)
MIC (Acinetobacter baumannii [25]): 0.7 µM (≈ 1.88 µg/mL)
MIC (Acinetobacter baumannii [26]): 0.4 µM (≈ 1.07 µg/mL)
MIC (Acinetobacter baumannii [27]): 0.7 µM (≈ 1.88 µg/mL)
MIC (Acinetobacter baumannii [28]): 0.7 µM (≈ 1.88 µg/mL)
MIC (Acinetobacter baumannii [29]): 0.4 µM (≈ 1.07 µg/mL)
MIC (Acinetobacter baumannii [30]): 0.7 µM (≈ 1.88 µg/mL)
MIC (Acinetobacter baumannii [31]): 0.7 µM (≈ 1.88 µg/mL)
MIC (Acinetobacter baumannii [32]): 0.7 µM (≈ 1.88 µg/mL)
MIC (Acinetobacter baumannii [33]): 1.4 µM (≈ 3.76 µg/mL)
MIC (Acinetobacter baumannii [34]): 0.7 µM (≈ 1.88 µg/mL)
MIC (Acinetobacter baumannii [35]): 0.7 µM (≈ 1.88 µg/mL)
MIC (Acinetobacter baumannii [36]): 0.7 µM (≈ 1.88 µg/mL)
MIC (Acinetobacter baumannii [37]): 0.4 µM (≈ 1.07 µg/mL)
